Results from different studies.
Each line is one published result; the experiments were not run side by side.
Target: Tyrosine-protein kinase Fer (FER, Homo sapiens, UniProt P16591)

| SMILES | test | setting | quantity | result |
| --- | --- | --- | --- | --- |
| Nc1ncc(-c2nc(N3CCOCC3)nc(N3CCOCC3)n2)c(C(F)F)n1 | binding, competition with immobilised ligand | 10 µM | remaining binding | 67% |
| C#Cc1n[nH]c2c(-c3cn([C@@H](C)c4ccccc4)c(=O)[nH]c3=O)cc(F)cc12 | enzyme activity, inhibitor | 0.1 µM | inhibition | 1.5% |
| COc1cc(Nc2ncc(F)c(Nc3ccc4c(n3)NC(=O)C(C)(C)O4)n2)cc(OC)c1OC | binding, competition with immobilised ligand | 10 µM | inhibition | 78% |
| CCn1cnc2c(Nc3cccc(Cl)c3)nc(N[C@H]3CCCC[C@H]3N)nc21 | enzyme activity, inhibitor | 0.5 µM | remaining activity | 86.8% |
| C#Cc1n[nH]c2c(-c3cn([C@@H](C)c4ccccn4)c(=O)[nH]c3=O)cc(F)cc12 | enzyme activity, inhibitor | 0.1 µM | inhibition | 3.7% |
| Cc1nn(C)cc1-c1nc2c(N3CCN(Cc4ccc(Cl)cc4)CC3)c(Cl)cnc2[nH]1 | binding, competition with immobilised ligand | 1 µM | remaining binding | 100% |
| CC(C)(C)c1cc(C=C(C#N)C#N)cc(Br)c1O | enzyme activity, inhibitor | 0.5 µM | remaining activity | 100% |
| Cn1cc(-c2cccc(N3CCc4c(sc5c4CC(C)(C)C5)C3=O)c2CO)cc(Nc2ccncn2)c1=O | enzyme activity, inhibitor | 1 µM | inhibition | 9% |
| COc1ncccc1-c1cnn2ccc(N3CCN(C(=O)OC(C)C)CC3)nc12 | binding, competition with immobilised ligand | 1 µM | remaining binding | 100% |
| Cn1cc(-c2cc(F)cc(N3CCn4c(cc5c4CCCC5)C3=O)c2CO)cc(Nc2ccc(N3CCN(C4COC4)CC3)cn2)c1=O | enzyme activity, inhibitor | 0.1 µM | inhibition | 10% |
| Cn1cncc1[C@@](O)(COc1ccc(C#N)cc1-c1ccc(OC(F)(F)F)cc1)c1ccc(C#N)cc1 | cell-free assay, competition with immobilised ligand | 1 µM | remaining binding | 100% |
